≈ marks a conversion by molar mass, not a printed value. Calls of active or inactive are those of the source. No cut-off for these calls is given here.
Experiments:
MT4 = test: Cytotoxicity against human MT4 cells up to 8.3 uM; type: cell-based
Method in brief: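 MT-4 cells in RPMI 1640 with 10% FBS or 50% NHS, run alongside the antiviral CIC95 assay; cytotoxicity checked up to the assay upper limit of 8.3 μM.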

[1] = test system: Human immunodeficiency virus; test: Antiviral activity against Human immunodeficiency virus expressing wild type reverse transcriptase infected in human MT4 cells by p24 antigen assay in the presence of 50% normal human serum; type: functional; conditions: Human immunodeficiency virus 1, MT4; read-out: CIC95
Method in brief: (§1)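 MT-4 human T-lymphoid cells in RPMI 1640 with either 10% FBS or 50% NHS; CIC95 taken as the concentration inhibiting virus spread/replication by >95%. Geometric mean of at least two determinations, individual values within 2-fold; SEM given when ≥3 determinations.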

[2] = Solubility of the compound in water at pH 7; type: physicochemical
Method in brief: (§2)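 Water solubility of the solid compound measured at pH 2 and at pH 7.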

[3] = test system: Human immunodeficiency virus; test: Antiviral activity against Human immunodeficiency virus harboring reverse transcriptase K101E/G190A double mutant assessed as inhibition of viral replication; type: functional, organism-based
Method in brief: (§3)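 Phenosense cell culture assay against a panel of clinically derived RT mutant viruses in the presence of 10% FBS. IC50 is the compound concentration blocking 50% of viral replication. Each value is the average of two determinations.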

[4] = test system: Human immunodeficiency virus; test: Antiviral activity against Human immunodeficiency virus harboring reverse transcriptase Y188L mutant assessed as inhibition of viral replication; type: functional, organism-based; method in brief: as §3
[5] = test system: Human immunodeficiency virus; test: Antiviral activity against Human immunodeficiency virus harboring reverse transcriptase K101E/Y181C/G190A triple mutant assessed as inhibition of viral replication; type: functional, organism-based; method in brief: as §3
[6] = test system: Human immunodeficiency virus; test: Antiviral activity against Human immunodeficiency virus expressing wild type reverse transcriptase infected in human MT4 cells by p24 antigen assay in the presence of 10% FBS; type: functional; conditions: Human immunodeficiency virus 1, MT4; read-out: CIC95; method in brief: as §1
[7] = test system: Human immunodeficiency virus; test: Antiviral activity against Human immunodeficiency virus harboring reverse transcriptase G190A mutant assessed as inhibition of viral replication; type: functional, organism-based; method in brief: as §3
[8] = test system: Human immunodeficiency virus; test: Antiviral activity against Human immunodeficiency virus expressing reverse transcriptase Y181C mutant infected in human MT4 cells by p24 antigen assay in the presence of 10% FBS; type: functional; conditions: Human immunodeficiency virus 1, MT4; read-out: CIC95
Method in brief: (§4)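 Antiviral spread assay in MT-4 human T-lymphoid cells kept in RPMI 1640 with 10% FBS. Value is the CIC95, the concentration inhibiting virus replication by >95%. Reported as the geometric mean of at least two determinations, all within 2-fold of the mean. Cytotoxicity was checked up to the assay upper limit of 8.3 μM.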

[9] = test system: Human immunodeficiency virus; test: Antiviral activity against Human immunodeficiency virus harboring reverse transcriptase K103N/P225H double mutant assessed as inhibition of viral replication; type: functional, organism-based; method in brief: as §3
[10] = test system: Human immunodeficiency virus; test: Antiviral activity against Human immunodeficiency virus harboring reverse transcriptase L100l/K103N/P225P/H triple mutant assessed as inhibition of viral replication; type: functional, organism-based; method in brief: as §3
[11] = test system: Human immunodeficiency virus; test: Antiviral activity against Human immunodeficiency virus harboring reverse transcriptase V106A/G190A/F227L triple mutant assessed as inhibition of viral replication; type: functional, organism-based; method in brief: as §3
[12] = test system: Human immunodeficiency virus; test: Antiviral activity against Human immunodeficiency virus harboring reverse transcriptase Y181C mutant assessed as inhibition of viral replication; type: functional, organism-based; method in brief: as §3
[13] = Volume of distribution in Beagle dog at 2 mg/kg, po and 0.5 mg/kg, iv; type: ADME, organism-based, Canis lupus familiaris; conditions: in vivo
Method in brief: (§5)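 PK in Sprague-Dawley rats (iv solution in DMSO via an indwelling jugular cannula, or oral suspension in aqueous methylcellulose/Methocel) and beagle dogs (iv and oral given crossover, same vehicles). Plasma levels by LC-MS. F from oral versus iv dose-normalized AUC. Average of at least two animals; rat values within 25% of the mean.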

[14] = Plasma clearance in Sprague-Dawley rat at 10 mg/kg, po and 2 mg/kg, iv; type: ADME, organism-based; method in brief: as §5
[15] = Plasma clearance in Beagle dog at 2 mg/kg, po and 0.5 mg/kg, iv; type: ADME, organism-based, Canis lupus familiaris; method in brief: as §5
[16] = molecular target: Human immunodeficiency virus type 1 reverse transcriptase (Human immunodeficiency virus 1, UniProt Q72547, K103N); test: Inhibition of Human immunodeficiency virus reverse transcriptase K103N mutant by SPA assay
Method in brief: (§6)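 Recombinant HIV-1 RT polymerase scintillation proximity assay run with mutant enzyme, reported as Ki (nM). Values are geometric means of at least two determinations, each within 2-fold of the mean; SEM is given where there were ≥3 determinations.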

[17] = Volume of distribution in Sprague-Dawley rat at 10 mg/kg, po and 2 mg/kg, iv; type: ADME, organism-based; conditions: in vivo; method in brief: as §5
[18] = Half life in Beagle dog at 2 mg/kg, po and 0.5 mg/kg, iv; type: ADME, organism-based, Canis lupus familiaris; conditions: in vivo; method in brief: as §5
[19] = molecular target: Human immunodeficiency virus type 1 reverse transcriptase (Human immunodeficiency virus 1, UniProt Q72547, Y181C); test: Inhibition of Human immunodeficiency virus reverse transcriptase Y181C mutant by SPA assay; method in brief: as §6
[20] = test system: Human immunodeficiency virus; test: Antiviral activity against Human immunodeficiency virus expressing reverse transcriptase K103N mutant infected in human MT4 cells by p24 antigen assay in the presence of 10% FBS; type: functional; conditions: Human immunodeficiency virus 1, MT4; read-out: CIC95; method in brief: as §4
[21] = test system: Human immunodeficiency virus; test: Antiviral activity against Human immunodeficiency virus harboring reverse transcriptase L100l mutant assessed as inhibition of viral replication; type: functional, organism-based; method in brief: as §3
Rattus norvegicus = test: Dose normalised AUC in Sprague-Dawley rat at 10 mg/kg, po by LC-MS analysis; type: ADME, organism-based; set-up: dose 10 mg/kg, route oral; conditions: in vivo; method in brief: as §5
[22] = Solubility of the compound in water at pH 2; type: physicochemical; method in brief: as §2
[23] = Half life in Sprague-Dawley rat at 10 mg/kg, po and 2 mg/kg, iv; type: ADME, organism-based; conditions: in vivo; method in brief: as §5
[24] = test system: Human immunodeficiency virus; test: Antiviral activity against multidrug-resistant Human immunodeficiency virus assessed as inhibition of viral replication; type: functional, organism-based; method in brief: as §3
[25] = test system: Human immunodeficiency virus; test: Antiviral activity against Human immunodeficiency virus harboring reverse transcriptase G190S mutant assessed as inhibition of viral replication; type: functional, organism-based; method in brief: as §3
[26] = test system: Human immunodeficiency virus; test: Antiviral activity against wild type Human immunodeficiency virus assessed as inhibition of viral replication; type: functional, organism-based
[27] = Bioavailability in Sprague-Dawley rat at 10 mg/kg, po and 2 mg/kg, iv; type: ADME, organism-based; conditions: in vivo; method in brief: as §5
[28] = Bioavailability in Beagle dog at 2 mg/kg, po and 0.5 mg/kg, iv; type: ADME, organism-based, Canis lupus familiaris; conditions: in vivo; method in brief: as §5
Canis familiaris = test: Dose normalised AUC in Beagle dog at 2 mg/kg, po by LC-MS analysis; type: ADME, organism-based, Canis lupus familiaris; set-up: dose 2 mg/kg, route oral; conditions: in vivo; method in brief: as §5
[29] = test system: Human immunodeficiency virus; test: Antiviral activity against Human immunodeficiency virus harboring reverse transcriptase K103N mutant assessed as inhibition of viral replication; type: functional, organism-based; method in brief: as §3
[30] = Inhibition of Human immunodeficiency virus reverse transcriptase by SPA assay
[31] = test system: Human immunodeficiency virus; test: Antiviral activity against Human immunodeficiency virus harboring reverse transcriptase K103N/Y181C/G190A triple mutant assessed as inhibition of viral replication; type: functional, organism-based; method in brief: as §3

With `N#Cc1cc(Cl)cc(Oc2c(Cl)ccc3c2cnn3Cc2n[nH]c3nc(N)ccc23)c1` the Activity (MT4) was “Non-toxic”, the IC95 [1] was 43 nM and the solubility [2] was under 0.1 µg/mL. For the same molecule, the inhibition [3] was “Active”, the inhibition [4] was “inactive” and the inhibition [5] was “Active”. The IC95 [6] was 4.1 nM, the inhibition [7] was “Active” and the IC95 [8] was 68 nM. The inhibition [9] was “Active”, the inhibition [10] was “Active” and the inhibition [11] was “inactive”. The inhibition [12] was “Active”, the Vd [13] was 2 L/kg and the clearance [14] was 4.7 mL/min/kg. It also gave a clearance [15] of 7.6 mL/min/kg, a Ki [16] of 1.7 nM and a Vd [17] of 2.5 L/kg. It also gave a half-life [18] of 2.8 h, a Ki [19] of 1.9 nM and an IC95 [20] of 9.7 nM. For the same molecule, the inhibition [21] was “Active”, the AUC/dose (Rattus norvegicus) was 3.64 µM·h and the solubility [22] was 40 µg/mL (≈ 88.8 µM). The half-life [23] was 6.3 h, the inhibition [24] was “Active” and the inhibition [25] was “Active”. For the same molecule, the inhibition [26] was “Active”, the bioavailability [27] was 39% and the bioavailability [28] was 32%. For the same molecule, the AUC/dose (Canis familiaris) was 1.33 µM·h, the inhibition [29] was “Active” and the Ki [30] was 0.61 nM. The inhibition [31] was “Active”.

Source: ChEMBL document CHEMBL1938372, “Design and synthesis of conformationally constrained inhibitors of non-nucleoside reverse transcriptase” (J Med Chem, 2011)
